Data published in ChEMBL document CHEMBL4184147, “Polyphenolic Phytochemicals in Cancer Prevention and Therapy: Bioavailability versus Bioefficacy” (J Med Chem, 2017).

Tests used:
A549 [1] = experiment: Cytotoxicity against human A549 cells assessed as cell viability at 6 uM after 48 hrs by MTT assay; type: functional; details: A549, 48 h, read-out: Activity
[2] = Cytotoxicity against human MML1 cells assessed as decrease in cell viability after 48 hrs by MTT assay; type: functional, cell-based
COLO 201 [3] = experiment: Cytotoxicity against human COLO201 cells assessed as decrease in cell viability after 48 hrs by trypan blue exclusion and LDH release; details: COLO 201, 48 h
Cannabinoid receptor 1 = Cannabinoid receptor 1 (Homo sapiens, UniProt P21554); experiment: Displacement of […] from human recombinant CB1 receptor expressed in Chem1 cells after 90 mins by scintillation counting method; type: cell-based
[4] = Cytotoxicity against human MML1 cells assessed as cell viability at 6 uM after 48 hrs by MTT assay; type: functional; details: read-out: Activity
PANC-1 [5] = experiment: Cytotoxicity against human PANC1 cells assessed as cell viability at 6 uM after 48 hrs by MTT assay; type: functional; details: PANC-1, 48 h, read-out: Activity
[6] = Tmax in mouse at 100 mg/kg, po by HPLC method; type: ADME, organism-based; details: in vivo
Outline: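 Given orally in a self-microemulsifying delivery system (60% surfactant, emulsifier OP:Cremophor EL 1:1; 30% PEG 400 cosurfactant; 10% ethyl oleate oil), total volume no more than 100 μL. Plasma levels measured by previously described methods.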

U-87 MG [7] = experiment: Cytotoxicity against human U87 cells assessed as cell viability at 6 uM after 48 hrs by MTT assay; type: functional, U-87MG ATCC; details: read-out: Activity
A549 [8] = experiment: Cytotoxicity against human A549 cells assessed as decrease in cell viability after 48 hrs by trypan blue exclusion and LDH release; details: A549, 48 h
[9] = Tmax in mouse at 10 mg/kg, iv by LC-MS/MS method; type: ADME, organism-based; details: in vivo
Outline: (§1)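 For IV dosing, compound dissolved in DMSO:ethanol (2:1), total volume no more than 30 μL. For oral dosing, compound given in a self-microemulsifying delivery system (60% surfactant, emulsifier OP:Cremophor EL 1:1; 30% PEG 400; 10% ethyl oleate), total volume no more than 100 μL. Plasma levels measured by previously described methods.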

LN-229 [10] = experiment: Cytotoxicity against human LN229 cells assessed as decrease in cell viability after 48 hrs by trypan blue exclusion and LDH release; details: LN-229, 48 h
T47D [11] = experiment: Cytotoxicity against human T47D cells assessed as decrease in cell viability after 48 hrs by trypan blue exclusion and LDH release
COLO 201 [12] = experiment: Cytotoxicity against human COLO201 cells assessed as cell viability at 6 uM after 48 hrs by MTT assay; type: functional; details: COLO 201, 48 h, read-out: Activity
SK-MEL-2 [13] = experiment: Cytotoxicity against human SK-MEL-2 cells assessed as cell viability at 6 uM after 48 hrs by MTT assay; type: functional; details: SK-MEL-2, 48 h, read-out: Activity
T47D [14] = experiment: Cytotoxicity against human T47D cells assessed as cell viability at 6 uM after 48 hrs by MTT assay; type: functional; details: read-out: Activity
Lipid bilayer = experiment: Induction of DOPC/n-decane bilayer property changes assessed as concentration required to double gramicidin-induced quencher influx rate by […]
SK-MEL-2 [15] = experiment: Cytotoxicity against human SK-MEL-2 cells assessed as decrease in cell viability after 48 hrs by MTT assay; type: functional, cell-based; details: SK-MEL-2, 48 h
[16] = Cmax in mouse at 10 mg/kg, iv by LC-MS/MS method; type: ADME, organism-based; set-up: dose 10 mg/kg, route intravenous; details: in vivo
Outline: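 Mouse iv dosing used polyphenol dissolved in DMSO:ethanol (2:1), with total injected volume never above 30 μL. Plasma levels were measured by previously described methods.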

[17] = Displacement of [3H]resveratrol from Sprague-Dawley rat brain plasma membranes after 1 hr by beta counting method; type: cell membranes
[18] = Cmax in mouse at 100 mg/kg, po by HPLC method; type: ADME, organism-based; set-up: dose 100 mg/kg, route oral; details: in vivo
Outline: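 For oral dosing, polyphenol was dissolved in a self-microemulsifying delivery system: 60% surfactant (emulsifier OP:Cremophor EL 1:1), 30% cosurfactant (PEG 400) and 10% oil (ethyl oleate). Total volume given was never above 100 μL. Plasma levels were quantified by previously described methods.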

PANC-1 [19] = experiment: Cytotoxicity against human PANC1 cells assessed as decrease in cell viability after 48 hrs by MTT assay; type: functional, cell-based; details: PANC-1, 48 h
BXPC-3 [20] = experiment: Cytotoxicity against human BxPC3 cells assessed as decrease in cell viability after 48 hrs by MTT assay; type: functional, cell-based; details: BXPC-3, 48 h
LN-229 [21] = experiment: Cytotoxicity against human LN229 cells assessed as cell viability at 6 uM after 48 hrs by MTT assay; type: functional; details: LN-229, 48 h, read-out: Activity
U-87 MG [22] = experiment: Cytotoxicity against human U87 cells assessed as decrease in cell viability after 48 hrs by trypan blue exclusion and LDH release
NCI-H460 [23] = experiment: Cytotoxicity against human NCI-H460 cells assessed as decrease in cell viability after 48 hrs by MTT assay; type: functional, cell-based; details: NCI-H460, 48 h
NCI-H460 [24] = experiment: Cytotoxicity against human NCI-H460 cells assessed as cell viability at 6 uM after 48 hrs by MTT assay; type: functional; details: NCI-H460, 48 h, read-out: Activity
[25] = Plasma concentration in mouse at 100 mg/kg, po at 60 mins by LC-MS/MS method; type: ADME, organism-based; outline: as §1
MDA-MB-231 [26] = experiment: Cytotoxicity against human MDA-MB-231 cells assessed as decrease in cell viability after 48 hrs by trypan blue exclusion and LDH release; details: MDA-MB-231, 48 h
BXPC-3 [27] = experiment: Cytotoxicity against human BxPC3 cells assessed as cell viability at 6 uM after 48 hrs by MTT assay; type: functional; details: BXPC-3, 48 h, read-out: Activity
[28] = Plasma concentration in mouse at 10 mg/kg, iv at 60 mins by LC-MS/MS method; type: ADME, organism-based; outline: as §1
MDA-MB-231 [29] = experiment: Cytotoxicity against human MDA-MB-231 cells assessed as cell viability at 6 uM after 48 hrs by MTT assay; type: functional; details: MDA-MB-231, 48 h, read-out: Activity
HT-29 [30] = experiment: Cytotoxicity against human HT-29 cells assessed as decrease in cell viability after 48 hrs by trypan blue exclusion and LDH release; details: HT-29, 48 h
HT-29 [31] = experiment: Cytotoxicity against human HT-29 cells assessed as cell viability at 6 uM after 48 hrs by MTT assay; type: functional; details: HT-29, 48 h, read-out: Activity

Chain of Cannabinoid receptor 1 (P21554 whole entry): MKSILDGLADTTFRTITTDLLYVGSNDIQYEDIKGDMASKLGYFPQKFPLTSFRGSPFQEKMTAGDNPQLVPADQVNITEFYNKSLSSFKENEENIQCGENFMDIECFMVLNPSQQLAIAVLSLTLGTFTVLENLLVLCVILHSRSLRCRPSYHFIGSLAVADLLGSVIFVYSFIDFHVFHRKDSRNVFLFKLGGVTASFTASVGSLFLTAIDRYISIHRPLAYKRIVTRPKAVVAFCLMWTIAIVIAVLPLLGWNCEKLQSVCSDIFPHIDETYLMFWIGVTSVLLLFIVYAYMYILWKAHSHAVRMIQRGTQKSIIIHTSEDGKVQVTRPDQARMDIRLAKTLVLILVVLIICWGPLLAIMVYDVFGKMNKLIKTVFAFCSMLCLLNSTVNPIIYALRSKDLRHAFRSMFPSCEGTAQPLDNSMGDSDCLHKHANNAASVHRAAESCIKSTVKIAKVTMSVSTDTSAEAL

## O=C(O[C@@H]1Cc2c(O)cc(O)cc2O[C@@H]1c1cc(O)c(O)c(O)c1)c1cc(O)c(O)c(O)c1 [EPIGALOCATECHIN GALLATE]
A549 [1]
  viability at 6 µM: 103%
[2]
  IC50: 25 µM
COLO 201 [3]
  IC50: 38 µM
Cannabinoid receptor 1
  Ki: 33.6 µM
[4]
  viability at 6 µM: 102%
PANC-1 [5]
  viability at 6 µM: 95%
[6]
  Tmax: 30 min
U-87 MG [7]
  viability at 6 µM: 98%
A549 [8]
  IC50: 29 µM
[9]
  Tmax: 5 min
LN-229 [10]
  IC50: 15 µM
T47D [11]
  IC50: 57 µM
COLO 201 [12]
  viability at 6 µM: 100%
SK-MEL-2 [13]
  viability at 6 µM: 99%
T47D [14]
  viability at 6 µM: 100%
Lipid bilayer
  Activity: 11.2 µM
SK-MEL-2 [15]
  IC50: 31 µM
[16]
  Cmax: 12 µM
[17]
  Ki: 0.025 to 0.045 µM
[18]
  Cmax: 5 µM
PANC-1 [19]
  IC50: 62 µM
BXPC-3 [20]
  IC50: 33 µM
LN-229 [21]
  viability at 6 µM: 106%
U-87 MG [22]
  IC50: 18 µM
NCI-H460 [23]
  IC50: 18 µM
NCI-H460 [24]
  viability at 6 µM: 105%
[25]
  concentration at 1 h: < 1 µM
MDA-MB-231 [26]
  IC50: 83 µM
BXPC-3 [27]
  viability at 6 µM: 97%
[28]
  concentration at 1 h: < 1 µM
MDA-MB-231 [29]
  viability at 6 µM: 102%
HT-29 [30]
  IC50: 60 µM
HT-29 [31]
  viability at 6 µM: 96%
